Assay outcomes (PubChem BioAssay)
core dimer inh – inhibitors of HCV core protein dimerization, primary screen, biochemical, TR-FRET, high-throughput. inhibition, % at 5 µM. 0.33% of 300,000 active. AID 1899, 2009. TR-FRET GST/Flag-core106 dimerization, 1536-well;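 active = inhibition above the mean of all tested compounds plus 3 SD, set per screening campaign, cut at about 45% in these data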
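System: GST/Flag-tagged HCV core106 proteins. Incubation: compound-protein-antibody incubation 4 h at 22.5 °C. Technique: HTRF with 340 nm excitation, 617/671 nm emission. Medium: KF-containing HEPES buffer, pH 7.45, DTT, CHAPS, BSA. Read-out: inhibition (%) from 671 over 617 nm ratio. Also added: Eu(K)-anti-GST 90 ng/mL plus XL665-anti-Flag 1 µg/mL.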
PP1 counter – PP1-alpha phosphatase inhibitors, primary screen, counter-screen for PP5 inhibitor project, biochemical, fluorescence, OMFP substrate, single point | inhibition, % at 6.7 µM | 0.9% of 320,000 active | purified PP1alpha | Serine/threonine-protein phosphatase PP1-alpha catalytic subunit (Homo sapiens), P62136;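 active = inhibition above the mean inhibition of all tested compounds plus 3 SD, computed separately for each screening campaign, cut at about 15% in these data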
EBNA-1 inhibitor – EBNA-1 DNA-binding inhibitors, primary screen, biochemical, fluorescence polarization. inhibition, % at 14.8 µM. 0.34% of 300,000 active. AID 1950, 2009; in the data active = inhibition above about 28%
ZTA counter – ZTA (EBV) inhibition in EBNA-1 counter-screen. P03206. ZTA-DNA binding, fluorescence polarization. inhibition, % at 11 µM. 0.15% of 320,000 active; in the data active = inhibition above about 33%
PP5 inh – PP5 phosphatase inhibitors, primary screen, biochemical, fluorescence | Serine/threonine-protein phosphatase 5 (Homo sapiens), P53041 | purified PP5c, OMFP substrate fluorescence | inhibition, % at 6.7 µM | 0.18% of 320,000 active | AID 1987, 2009;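 active = inhibition above the campaign's mean inhibition across all tested compounds plus 3 SD, cut at about 9.5% in these data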;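 note: 0% = DMSO only and 100% = 100 µM cantharidin control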
Target sequence (P53041 whole entry, looked up): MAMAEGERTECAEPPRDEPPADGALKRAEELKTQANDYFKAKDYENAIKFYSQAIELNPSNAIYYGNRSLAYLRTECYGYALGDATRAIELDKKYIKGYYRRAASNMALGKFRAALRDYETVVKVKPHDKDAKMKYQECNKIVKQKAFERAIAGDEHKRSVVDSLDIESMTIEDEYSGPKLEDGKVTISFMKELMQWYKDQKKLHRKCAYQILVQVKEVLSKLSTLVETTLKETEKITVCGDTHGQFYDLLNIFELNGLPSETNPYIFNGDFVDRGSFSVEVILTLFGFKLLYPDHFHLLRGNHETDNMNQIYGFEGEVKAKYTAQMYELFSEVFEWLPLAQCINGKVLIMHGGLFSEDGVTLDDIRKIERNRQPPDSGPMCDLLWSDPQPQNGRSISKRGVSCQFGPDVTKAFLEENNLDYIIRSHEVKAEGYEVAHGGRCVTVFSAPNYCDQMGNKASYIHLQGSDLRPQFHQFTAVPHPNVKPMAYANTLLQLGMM
PP1 confirm – PP1 phosphatase inhibitors, confirmation, biochemical, fluorescence, OMFP substrate, triplicate; 52% of 1,900 active; purified PP1alpha; shares compounds with PP1 counter; AID 2358, 2010; inhibition, % at 6.7 µM;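 active = mean PP1 inhibition above a set limit taken from the earlier primary screen, cut at about 15% in these data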
PP5 inh counter – PP5 phosphatase inhibition by PP1 hits, confirmation, counter-screen for PP1 inhibitor project, biochemical, fluorescence, triplicate; shares compounds with PP1 counter; purified PP5c, OMFP fluorescence; inhibition, % at 6.7 µM; 4% of 1,900 active;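 active = mean PP5 inhibition over triplicate wells above about 9.5% taken from the earlier PP1 screen, limit read from the data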
* = called active by the depositor; · = no result shown. In the library only some 1.7% were active in any assay of this set; here they are far more common.

SMILES	core dimer inh	PP1 counter	EBNA-1 inhibitor	ZTA counter	PP5 inh	PP1 confirm	PP5 inh counter
Cc1cc(C)c2nc(NNC(=O)c3ccc(S(=O)(=O)N4CCc5ccccc5C4)cc3)sc2c1	52*	22*	1	5	1	27*	1
O=C(CN1N=C(c2ccccc2)CCC1=O)NCCCN1CCc2ccccc2C1	-4	-5	4	0	-2	·	·
COc1ccc(OC)c(/C=C/c2ccc3cccc(O)c3n2)c1	-16	19*	-10	-17	4	18*	-2
COc1ccc(/C=C(\C#N)C(=O)OCC(=O)Nc2c(C)cccc2C)cc1	8	-1	18	-8	3	·	·
N#Cc1ccc(-c2csc(NC(=O)c3ccc(N4C(=O)CCC4=O)cc3)n2)cc1	1	-1	8	-3	-1	·	·
CCOc1ccc(-c2c(C)n([O-])c3c([n+]2=O)CCCCC3)cc1	1	3	-13	13	0	·	·
Cc1ccc(Oc2nnc(-c3ccc(C)cc3)c3ccccc23)cc1	11	41*	-6	-11	2	-8	-8
COc1cccc(/C=N/Nc2ncnc(Cl)c2N)c1O	-9	26*	-1	9	-1	32*	-2
C#CCOCCOCCOCCNc1nc(N2CCN(C(=O)[C@H](CCCCN)n3cc(CCCC)nn3)CC2)nc(N2CCN(C(=O)[C@H](Cc3ccc(O)cc3)n3cc(CCO)nn3)CC2)n1	-28	21*	-11	-5	2	-10	0
CCOC(=O)Cc1csc(NC(=O)Cn2cnc3c2c(=O)n(C)c(=O)n3C)n1	8	-2	-14	-15	-10	·	·
O=C(O)C1Nc2c(O)cc(Cl)c([N+](=O)[O-])c2C2C=CCC12 (stereo not given)	-4	42*	58*	90*	1	6	-3
O=C(Nc1nc(-c2ccccn2)cs1)c1ccc(S(=O)(=O)N2CCCCC2)cc1	8	29*	-7	-3	4	27*	-1
O=C(CSc1ccc2ccccc2c1)NC1CCCc2ccccc21 (stereo not given)	1	5	1	-8	0	·	·
CC(C)(C)c1ccc(C(=O)Cn2nc(C(=O)O)c3ccccc3c2=O)cc1	14	14	3	17	0	·	·
Cc1nnc(NC(=O)c2ccc(S(=O)(=O)N3CCc4ccccc4C3)cc2)o1	17	24*	-2	9	2	21*	-3
Cc1c(CC(=O)O)c(=O)oc2cc(OCc3ccc(Br)cc3)ccc12	9	1	12	5	-2	·	·
O=C(/C=C/c1cccc([N+](=O)[O-])c1)N1CCN(c2ccc(F)cc2)CC1	5	0	0	10	0	·	·
NC(=O)CC(NC(=O)Cc1ccc(Br)cc1)c1ccc(NCCc2ccc(F)cc2)c([N+](=O)[O-])c1 (stereo not given)	13	18*	-8	-24	1	25*	-2
O=c1sc2ccccc2c(N2CCOCC2)c1[N+](=O)[O-]	0	-1	8	-8	-2	·	·
COc1cccc(C2C(C(=O)c3cc4cccc(OC)c4o3)=C(O)C(=O)N2c2cc(C)on2)c1OC (stereo not given)	11	11	-22	-10	4	·	·
COc1ccc(CN2C(=O)Cc3c2nc(N)c2c(N)nc(N4CCOCC4)c(C#N)c32)cc1	12	18*	-7	5	6	4	14*
Cc1ccc(NC(=O)CSc2nc(NS(=O)(=O)c3ccccc3)cc(=O)[nH]2)cc1	4	22*	6	12	4	-1	-6
CCN(C(=O)c1cc2c(=O)[nH]c3ccc(C)cc3c2s1)c1ccc(F)cc1	11	18*	13	7	0	17*	-2
O=C(Cn1cc[n+](CC(=O)c2ccc(Cl)cc2Cl)c1)c1ccc(Cl)cc1Cl	2	18*	5	10	-2	-11	-2
CC(C)(C)c1cc(NCCCn2ccnc2)n2ncc(-c3ccccc3)c2n1	-2	21*	-9	10	2	14	3
SMILES	core dimer inh	PP1 counter	EBNA-1 inhibitor	ZTA counter	PP5 inh	PP1 confirm	PP5 inh counter
COc1cc(/C=C2/SC(=Nc3ccc(O)cc3)NC2=O)ccc1O	-9	23*	-9	-4	1	24*	-1
Cc1c(/C=N/Nc2nc3ccccc3[nH]2)c2ccccc2n1C	-27	13	-4	-1	3	·	·
COc1ccc2c(Cl)c(C(=O)N/N=C/c3ccncc3)sc2c1	2	40*	-10	0	0	48*	-5
c1cc2c3c(cccc3c1)NC1(CCCCC1)N2	34	26*	0	-12	1	10	18*
N#CC1=C(N)SC(N)=C(C#N)C1c1ccc([N+](=O)[O-])cc1	11	1	-1	9	2	·	·
O=c1cc(-c2ccccc2)cc(-c2ccccc2)n1CCCO	-24	19*	2	-4	-10	-4	-7
COC(=O)CSc1ncccc1-c1nc2ccccc2[nH]1	-1	2	-3	11	1	·	·
Cc1ccc(-c2cc(C(=O)NCCCn3ccnc3)c3cc(Br)ccc3n2)o1	16	32*	4	-4	0	-8	-6
O=C(CN1CSCC1=O)N1CCN(S(=O)(=O)c2ccc(Cl)cc2)CC1	·	-6	·	4	-1	·	·
O=C(Nc1ccc(F)cc1)N(Cc1cccs1)Cc1cc2cc3c(cc2[nH]c1=O)OCO3	15	5	-2	5	4	·	·
CN(C)CCn1cnc2c(c1=N)C(c1ccccc1)c1ccc3ccccc3c1O2 (stereo not given)	-6	3	-17	10	5	·	·
COc1ccccc1-c1nnc(NC(=O)c2ccc(S(=O)(=O)N(C)Cc3ccccc3)cc2)o1	11	21*	0	4	3	31*	-1
Cc1nn(CC(=O)NC(=O)c2ccccc2)c(C)c1[N+](=O)[O-]	·	2	·	-14	2	·	·
COC/C=C/C1=CC2=CC(=O)C(C)(OC(=O)c3cnc4ccccc4n3)C(=O)C2=CN1C(CO)CO (stereo not given)	2	-3	-15	-18	2	·	·
O=C1S/C(=C\C=C\c2ccco2)C(=O)N1c1ccccc1	30	-3	8	15	-1	·	·
COc1cc(/C=C2/NC(=O)N(CC(=O)Nc3ccc(C)cc3)C2=O)ccc1Oc1ccc([N+](=O)[O-])cn1	11	19*	-5	8	-1	23*	-2
O=C(CN1C(=O)CCC1=O)Nc1cccc(NC(=O)CN2C(=O)CCC2=O)c1	-1	-2	3	-11	-3	·	·
COc1ccc(C[C@H]2CN3C(=NC[C@H]3Cc3ccccc3)N2CCNC(=O)c2ccc(C)c(Br)c2)cc1	-15	19*	-7	-1	1	-5	1
